Screening results deposited in PubChem BioAssay by Johns Hopkins Ion Channel Center.
KCNQ1 block – inhibitors of human KCNQ1 channel, primary screen, cell-based, thallium flux, high-throughput; B-score at 10 µM; AID 2642, 2010; 310,000 compounds, 1.3% hits; Potassium voltage-gated channel subfamily KQT member 1 (Homo sapiens), P51787; CHO-K1 KCNQ1, FluxOR thallium flux fluorescence; stronger effect = higher value;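 active = compounds whose thallium flux B-score, printed positive for inhibition, exceeds three library SD while starting fluorescence stays within three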;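 also: channel opened by potassium depolarization with thallium stimulus after 20 min compound exposure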
KCNK3 block – human KCNK3 channel inhibitors, primary screen, CHO cells, FluxOR thallium flux, B-score; Potassium channel subfamily K member 3 (Homo sapiens), O14649; FluxOR fluorescence; stronger effect = lower value; B-score at 10 µM; 340,000 compounds, 0.84% hits; AID 602410, 2012;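 active = B-score under library mean minus 4 SD, starting fluorescence ratio at most library mean plus 5 SD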;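 also: more negative B-score means stronger inhibition of thallium flux through KCNK3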
hERG protect – hERG rescue from dofetilide block, primary screen, cell-based, CHO-hERG, FluxOR thallium flux, dofetilide IC70; dofetilide IC70 present; 310,000 compounds, 0.51% hits; Voltage-gated inwardly rectifying potassium channel KCNH2 (Homo sapiens), Q12809; activation (rescue from dofetilide block), less the hit threshold, % at 10 µM;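 active = activation above the mean of controls blocked by dofetilide plus 5 SD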;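 also: thallium influx through hERG after potassium depolarization seen as dye fluorescence rise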
KCNQ1 pot – potentiators or activators of KCNQ1 channel, primary screen, cell-based, thallium flux, high-throughput | 310,000 compounds, 0.35% hits | CHO-K1 KCNQ1, thallium flux FluxOR fluorescence; stronger effect = higher value | B-score at 10 µM | Potassium voltage-gated channel subfamily KQT member 1 (Homo sapiens), P51787;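 active = fluorescence ratio B-score, a plate-corrected score, at least three library SD, with initial intensity B-score within 5 SD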
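assay system = KCNQ1-transfected CHO-K1 cells | medium = assay buffer with matched DMSO | probe or stimulus = depolarizing K+/Tl+ stimulus, K2SO4 and Tl2SO4 each 12.5 mM in 5x stock | dosing = single dose | incubation = dye 90 min, compound 20 min, room temperature | detection = kinetic FluxOR fluorescence, 10 s baseline plus 110 s post-stimulus | evaluation = ratio B score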
Kir21 inh – inhibitors of mouse Kir2.1 inward-rectifier potassium channel | Inward rectifier potassium channel 2 (Mus musculus), P35561 | HEK293-Kir2.1, FluxOR thallium flux fluorescence; stronger effect = lower value | B-score at 10 µM | 310,000 compounds, 0.85% hits | AID 1672, 2009;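 active = fluorescence ratio B-score at or below minus 3 SD of library scores, with starting-brightness B-score within 2 SD, cut at about -4.2 in these data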;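 also: channel flux triggered by added potassium and thallium sulfate stimulus; B-score of peak minus minimum fluorescence over baseline after thallium stimulus; more negative B-score means stronger Kir2.1 block with less thallium influx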
KCNK9 inh – KCNK9 potassium channel inhibitors, primary screen, HEK293 cells, thallium flux; Potassium channel subfamily K member 9 (Homo sapiens), Q9NPC2; FluxOR thallium flux fluorescence; stronger effect = lower value; 310,000 compounds, 1.2% hits; AID 488922, 2010; B-score at 10 µM;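 active = ratio B-score over 3 SD below the library mean, with starting fluorescence within 5 SD of its mean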;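 also: negative B-score means less thallium flux so channel inhibition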
Target sequence (Q9NPC2 whole entry, looked up): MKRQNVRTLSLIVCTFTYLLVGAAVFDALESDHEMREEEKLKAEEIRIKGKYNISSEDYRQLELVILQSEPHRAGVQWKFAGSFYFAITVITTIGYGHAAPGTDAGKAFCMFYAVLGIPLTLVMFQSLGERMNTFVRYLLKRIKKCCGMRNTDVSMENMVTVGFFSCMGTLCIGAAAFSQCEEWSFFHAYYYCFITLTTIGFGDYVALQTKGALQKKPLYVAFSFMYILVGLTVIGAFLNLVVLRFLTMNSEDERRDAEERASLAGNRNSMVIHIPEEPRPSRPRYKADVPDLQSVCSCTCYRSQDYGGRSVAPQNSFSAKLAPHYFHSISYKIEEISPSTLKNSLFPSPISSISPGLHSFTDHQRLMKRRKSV
KCNK9 inh conf – KCNK9 potassium channel inhibitors, confirmation, HEK293 cells, thallium flux, duplicate; shares compounds with KCNK9 inh; FluxOR thallium flux fluorescence; inhibition, % at 10 µM; 4,900 compounds, 43% hits;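 active = thallium signal inhibited by more than 5 SD of the compound-free buffer control wells, on both duplicate plates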;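 also: 0% = assay buffer control wells without compound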
Kir2-1 spec – mouse Kir2.1 channel inhibition, confirmation, selectivity assay for KCNK9 modulator project, cell-based, HEK293, thallium flux; shares compounds with KCNK9 inh; Kir2.1 cells, FluxOR thallium flux fluorescence; inhibition, % at 10 µM; 4,900 compounds, 4% hits;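 active = thallium signal drop more than 5 SD beyond the mean of the no-compound control wells, seen in both duplicate plates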;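 also: signal is fluorescence rise after thallium addition divided by baseline fluorescence; plate controls were assay buffer only for no effect and full block by chlorpromazine control for full effect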
HEK293 Tl ctr – thallium flux in non-induced HEK293 cells, confirmation, counter-screen for KCNK9 inhibitor project, cell-based, second counter screen, non-induced KCNK9-HEK293. AID 492997, 2010. shares compounds with KCNK9 inh. inhibition, % at 10 µM. FluxOR thallium flux. 4,900 compounds, 40% hits;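 active = thallium signal drop beyond 5 SD of the untreated control mean, on both duplicate plates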;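 also: plate controls were buffer only IC0 wells for no effect and SID17386958 at its maximal inhibitory level for full effect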
* marks the source's active call; other numbers are inactive results; i = inactive; · = no result shown. Only some compounds are listed: those with a hit (about 3.7% of all), similar ones and a draw of the others.

SMILES	KCNQ1 block	KCNK3 block	hERG protect	KCNQ1 pot	Kir21 inh	KCNK9 inh	KCNK9 inh conf	Kir2-1 spec	HEK293 Tl ctr
Brc1cccc2sc(N3CCN(c4ccccc4)CC3)nc12	i	i	-12.2	i	0.32	-14.1*	47.0%*	i	29.5%*
Cc1ccc(S(=O)(=O)NNC(=O)C2CC=CCC2C(=O)O)cc1 (stereo unspecified)	i	i	-3.2	i	1.45	i	·	·	·
C=CCNS(=O)(=O)NC(=O)C1=C(N2CCCC2)COC1=O	·	i	·	·	·	·	·	·	·
COC(=O)c1ccc(COC(=O)CNC(=O)c2ccc(OC)cc2)cc1	·	i	·	·	·	·	·	·	·
CC(=O)OCC1OC(COC(C)=O)(c2ccc(C)cc2)C(OC(C)=O)C1OC(C)=O (stereo unspecified)	·	i	·	·	·	·	·	·	·
COc1ccccc1CN1CC(C(=O)NCc2cc(F)ccc2C)CCC1=O (stereo unspecified)	i	i	-14.3	i	-0.87	i	·	·	·
NC(=O)/C=C\c1cn(-c2ccccc2)nc1-c1ccc2c(c1)OCCO2	i	i	-7.7	i	0.8	i	·	·	·
O=C(CNC(=O)c1cccc(Cl)c1)NCC(c1cccs1)N1CCOCC1 (stereo unspecified)	·	i	·	·	·	·	·	·	·
CCN(CC)C(=O)CSc1nc(C)cc(C)c1C#N	i	i	-16.9	i	-0.09	i	·	·	·
COCCCN(CCC#N)C(=O)c1c(-c2c(Cl)cccc2Cl)noc1C	i	i	-7.2	i	0.25	i	·	·	·
CN1c2ccsc2C(O)=C(C(=S)Nc2ccc(F)c(Cl)c2)S1(=O)=O	i	i	-4.3	i	0.06	i	·	·	·
Cc1cc2c3c([nH]c2cc1S(=O)(=O)N1CCC2(CC1)OCCO2)CCCC3=O	i	i	-1.7	i	1.02	i	·	·	·
COc1ccc(C(=O)C2CCCN(Cc3cccc4c3OCO4)C2)cc1OC (stereo unspecified)	i	i	-2.1	i	-0.02	i	i	i	i
COc1ccc(-c2cc(C(F)(F)F)nc(SCc3cccc(C(=O)O)c3)n2)cc1	i	i	-16.1	i	-2.16	i	i	i	i
CN(C)C(=O)CN1c2cccc3cccc(c23)S1(=O)=O	i	i	-3.9	i	-1.21	i	·	·	·
COc1cccc(CN(Cc2cccnc2)S(=O)(=O)c2ccc(-n3cnnn3)c(C)c2)c1	i	i	-7.8	i	-1.96	i	·	·	·
COC(=O)C1=C(C(=O)OC)SC(=C2C(=S)C(C)(C)N(C(=O)CC(C)C)c3ccccc32)S1	i	i	-12.5	i	-1.31	-11.1*	26.0%*	i	32.0%*
OCC1(Cc2ccccc2F)CCCN(Cc2c(F)ccc(F)c2F)C1 (stereo unspecified)	i	i	-8.0	i	-3.09	i	·	·	·
COc1cc(C)ccc1OCc1cc(C(=O)N2CCC(c3ccc(F)cc3)C2)no1 (stereo unspecified)	i	i	-7.5	i	0.71	i	i	i	i
CCOC(=O)/C(=C\Nc1ccc(OC(F)(F)F)cc1)Sc1ncc(C(F)(F)F)cc1Cl	i	i	-8.7	i	-1.37	i	i	i	i
O=C(N/N=C/c1ccc(N2CCOCC2)cc1)c1ccncc1	·	i	·	·	·	·	·	·	·
O=C1CCC(=O)N(O)CCCCCNC(=O)CCC(=O)N(O)CCCCNC(=O)CCC(=O)N(O)CCCCCN1	i	i	-5.5	i	0.74	i	·	·	·
Cc1ccc(N2CCN(S(=O)(=O)c3ccc(Cl)s3)CC2C)cc1 (stereo unspecified)	i	i	-9.2	i	-0.09	i	i	i	i
O=C(c1ccccc1)c1ccc(NCCCn2ccnc2)c([N+](=O)[O-])c1	i	i	-5.9	i	-2.45	i	·	·	·
Cc1ccc(-c2cccc(C(=O)NCCc3ccccc3)n2)c2ccccc12	i	i	-12.2	i	1.24	-16.6*	75.5%*	i	32.0%*
SMILES	KCNQ1 block	KCNK3 block	hERG protect	KCNQ1 pot	Kir21 inh	KCNK9 inh	KCNK9 inh conf	Kir2-1 spec	HEK293 Tl ctr
Cc1cccc(-c2onc3ccc(C(=O)/C=C/N(C)C)cc23)c1	i	i	-2.2	i	-0.12	i	i	i	i
COc1ccc(CCNC(=O)c2cccc(C(=O)NCCc3ccc(OC)cc3)n2)cc1	i	i	-8.6	i	0.86	i	·	·	·
CC(C)NC(=O)N(C)C[C@H]1Oc2ccc(NC(=O)Nc3ccccc3)cc2C(=O)N([C@@H](C)CO)C[C@@H]1C	·	i	·	·	·	·	·	·	·
CC1(C)CC(=O)C(N=Nc2ccc(OC(F)F)cc2)=C(O)C1	i	i	-0.3	i	1.62	i	·	·	·
Cc1ccc(C(c2nnnn2C(C)(C)C)N(Cc2ccco2)Cc2cccs2)cc1 (stereo unspecified)	i	i	-7.5	i	1.14	-17.2*	65.5%*	i	30.5%*
O=C(COC(=O)C1CCC(=O)N1)Nc1ccccc1Br (stereo unspecified)	i	i	-13.9	i	2.3	i	·	·	·
O=C(Cc1ccc(Cl)cc1)Nc1cccc(-c2nnc(-c3ccco3)o2)c1	i	i	-0.7	i	-0.35	i	·	·	·
Cc1nnsc1C(=O)NC1CCCc2c1cnn2-c1ccc(C(C)(C)C)cc1 (stereo unspecified)	i	i	-13.6	i	2.61	i	·	·	·
COc1ccc(O)c(C(=O)CC(=O)c2ccc(F)cc2)c1	i	i	-0.6	i	-2.18	i	·	·	·
CCC(=O)N(CCC1(c2ccccc2OC)CCOC(C(C)C)C1)Cc1ccco1 (stereo unspecified)	i	i	-16.4	i	-0.74	-14*	47.0%*	i	45.5%*
